Measurements taken from ChEMBL document CHEMBL3352788, “Characterization of selective exosite-binding inhibitors of matrix metalloproteinase 13 that prevent articular cartilage degradation in vitro” (J Med Chem, 2014).

Legend:
Cytochrome P450 2B6 = biological target: T1, Cytochrome P450 2B6 (Homo sapiens, UniProt P20813); test: (§1) Inhibition of CYP2B6 (unknown origin) using bupropion substrate at 20 uM; format: ADME; settings: 20 µM
T1 sequence (P20813 whole entry): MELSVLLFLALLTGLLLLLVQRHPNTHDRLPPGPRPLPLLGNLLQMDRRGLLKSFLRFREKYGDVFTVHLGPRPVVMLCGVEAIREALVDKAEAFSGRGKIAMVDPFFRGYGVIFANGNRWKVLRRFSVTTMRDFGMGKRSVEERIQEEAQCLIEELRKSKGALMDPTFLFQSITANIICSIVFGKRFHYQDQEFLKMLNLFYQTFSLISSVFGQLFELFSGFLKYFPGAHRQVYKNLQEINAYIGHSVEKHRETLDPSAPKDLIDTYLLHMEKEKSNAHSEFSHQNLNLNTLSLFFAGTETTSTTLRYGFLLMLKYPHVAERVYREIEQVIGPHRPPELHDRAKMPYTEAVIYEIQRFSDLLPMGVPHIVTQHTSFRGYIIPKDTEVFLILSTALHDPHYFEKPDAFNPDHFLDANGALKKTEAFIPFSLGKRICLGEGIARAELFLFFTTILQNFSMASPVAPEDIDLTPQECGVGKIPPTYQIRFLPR
Outline: (§2)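 Human liver microsomes with probe substrate and an NADPH-regenerating system in 0.1 M potassium phosphate pH 7.4 at 37 °C, run in duplicate. Inhibitor at 0–20 μM (0–2.5 μM for one compound), eight concentrations. Reactions were stopped with acetonitrile/formic acid containing isotope-labelled internal standard, and metabolite area ratios were compared with and without inhibitor. IC50 was taken by linear interpolation between bracketing concentrations.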

CYP2B6 = CYP2B6 (Homo sapiens, UniProt P20813); test: as §1; format: ADME; settings: probe bupropion; outline: as §2

Structure (SMILES)	inhibition (INH) (Cytochrome P450 2B6)	inhibition at 20 µM (CYP2B6)
Cc1cc(CNC(=O)c2cc(C(=O)NCc3ccc(F)c(C)c3)ncn2)ccc1F	> 10%	–
COC(=O)c1ccc(CSc2nc3c(c(=O)[nH]2)CCC3)cc1	–	< 50%
